Screen size: about 300,000 compounds; about 120 (0.04%) were called active.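 Rule for the calls: active = more than half of replicate wells score below -50%, meaning over 50% inhibition versus plate controls; inconclusive = some replicates but at most half score below -50%; inactive = no replicate scores below -50%.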 This excerpt belongs to a sample that is enriched for actives.
biological target: Glycogen synthase kinase-3 beta (Homo sapiens) (UniProt P49841); assay: blockers of GSK3B enzyme activity – biochemical, cell-free homogeneous, HTS, primary screen (AID 2097); details: GST-GSK3beta kinase, ADP-Glo luminescence, 60 min; at 10 µM; hits give low values;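 note: 0% = median DMSO wells and -100% = median GW8510 positive control wells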
Sequence (P49841 whole entry, looked up): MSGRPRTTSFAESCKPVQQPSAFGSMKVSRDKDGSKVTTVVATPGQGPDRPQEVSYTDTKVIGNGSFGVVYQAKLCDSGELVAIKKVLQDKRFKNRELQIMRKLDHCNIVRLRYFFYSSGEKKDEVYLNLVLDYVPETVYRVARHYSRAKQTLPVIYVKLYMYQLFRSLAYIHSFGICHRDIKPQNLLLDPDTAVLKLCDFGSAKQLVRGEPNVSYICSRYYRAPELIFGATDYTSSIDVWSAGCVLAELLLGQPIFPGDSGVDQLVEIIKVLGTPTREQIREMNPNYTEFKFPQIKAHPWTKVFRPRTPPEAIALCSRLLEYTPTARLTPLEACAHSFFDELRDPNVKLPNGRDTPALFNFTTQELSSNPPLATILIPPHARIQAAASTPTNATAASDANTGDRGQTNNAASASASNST
Outline: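 Test system: GST-tagged human GSK3beta kinase, cell-free; evaluation: activity score scaled between in-plate DMSO and GW8510 controls; measured by: ADP-Glo luminescence; incubation: 60 min reaction, RT; benchmarks: DMSO and 20 µM GW8510; reagent: peptide substrate plus 25 µM ATP (final); medium: Tris/MgCl2 kinase buffer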

Activity score (negative = inhibition), inactive:
C=CCOc1c2ccc(C(=O)N(CC)c3ccc(OC)cc3)cc2nn1C 0.746%
O=[N+]([O-])c1ccccc1S(=O)(=O)Nc1cccc2cccnc12 0.31%
COCCn1c(SCC(=O)Nc2ccccc2F)nc2c(c1=O)SCC2 0.573%
COc1ccc(CCC(C)N2CCc3ccccc3C2)cc1 (stereo not drawn) 3.34%
Nc1nonc1-n1nnc(C(=O)N/N=C/c2ccccc2O)c1CN1CCCC1 -36.9%
O=C(OCc1nnc(-c2ccccc2)o1)c1cc(=O)[nH]c2ccccc12 -0.304%
Cc1cccc(-c2nc3c(c(SCC(=O)N4CCOCC4)n2)CCCC3)c1 -0.852%
CCN(CC(=O)Nc1ccccc1C(F)(F)F)C(=O)CSCc1c(C)noc1C -1.14%
COC(=O)Nc1ccc(S(=O)(=O)N2CCN(CCN3C(=O)C4C5C=CC(C5)C4C3=O)CC2)cc1 (stereo not drawn) -3.94%
O=C(/C=C/c1cccc([N+](=O)[O-])c1)NCCSCc1ccco1 -1%
O=C(O)C1CCCN1C1=NS(=O)(=O)c2ccccc21 (stereo not drawn) 1.84%
COc1ccc2c(c1OC)C(=O)N(c1ccc(O)cc1)C2 -1.79%
CCOc1ccc(NC(=O)c2ccc(NC(=O)CN3C(=O)C(=O)N(CC(C)C)C3=O)cc2)cc1 0.0927%
CC(=O)Nc1ccc(C(=O)Nc2cccc(S(=O)(=O)NC3=NCCC3)c2)cc1 1.23%
Cc1nc(SCC(=O)NC2CCCC2)[nH]c(=O)c1C 1.74%
COc1ccccc1NC(=O)CCC(=O)N1CC(C)Oc2ccc(C)cc21 (stereo not drawn) -0.0566%
Cc1nn(-c2ccccc2)c2c1c(C)c(CCC(=O)NCC1CCCO1)c(=O)n2C (stereo not drawn) -0.881%
Cc1ccc(C(=O)NC2CCN(C(=O)Nc3ccccc3Cl)CC2)cc1 2.37%
Cc1nc(C)c(-c2nnc(-c3cccc(S(=O)(=O)N(C)C)c3)o2)cc1C(=O)NN -3.56%
CN1CCN(S(=O)(=O)c2ccc(Nc3ccc(F)cc3)nc2)CC1 2.53%
O=C(N/N=C/c1ccccc1O)/C(=C/c1ccccc1)CCO 0.241%
CCOc1ccc(/C=N/Nc2nncc(-c3ccccc3)n2)cc1OC -0.0724%
COc1ccc(N(Cc2ccc(N(C)C)cc2)C(=O)c2ccc(S(C)(=O)=O)cc2)cc1 1.2%
CCC(C)(C)NC(=O)C(c1cccc(OC)c1OC)N(CC(C)C)C(=O)CCC(=O)Nc1cc(C)on1 (stereo not drawn) -2.19%
C/C(CC(=O)NCc1ccc(Cl)cc1)=N\NC(=O)COc1ccc(C)cc1Br -2.78%
CCCN1C2CCCC1CC(NC(=O)c1cccc(OC)c1)C2 (stereo not drawn) 2.34%
CN(CCNC(=O)c1cc2c(-c3ccccc3F)nn(C)c2s1)C1CCCCC1 -2.3%
COC(=O)c1ccc(CN2C(=O)NC(c3ccccc3)(c3ccccc3)C2=O)o1 -0.96%
CCn1cc(C(=O)N[C@@H](C)C(=O)NCCO)c(=O)c2cc3c(cc21)OCO3 -0.599%
O=[N+]([O-])c1cc([N+](=O)[O-])c(Oc2cc(F)cc(F)c2F)cc1NN1CCCCC1 -1.52%
CC(NC(=O)C1CCCN(S(=O)(=O)c2ccc(-n3cnnn3)cc2)C1)c1ccc(F)cc1 (stereo not drawn) -1.62%
COc1cc(NC(=O)C2CCN(c3cnccn3)CC2)cc(OC)c1 -0.841%
O=c1[nH]c2ccccc2n2c(-c3ccccc3)nnc12 -0.961%
CCCCN(C(=O)CSCC(=O)Nc1ccc(OC)cc1)c1c(N)n(CCC)c(=O)[nH]c1=O -1.15%
Cc1nnsc1S(=O)(=O)Cc1ccccc1Cl -0.424%
CC(=O)N1c2ccc(S(=O)(=O)N3CCCC(C(=O)Nc4ccc(C)cc4C)C3)cc2CC1C (stereo not drawn) 0.432%
CCOC(OCC)c1ccc(/C=C\c2nccc(N)n2)cc1 -5.66%
Cc1cccc(CCNS(=O)(=O)c2ccc(S(=O)(=O)NC3CCCC3)cc2)c1 -0.921%
COc1ccc(C)cc1N(C)C(=O)c1coc(=O)c2ccccc12 3.14%
COc1ccc(Cl)cc1NC(=O)C(C)N1CCc2ccccc21 (stereo not drawn) 0.322%
COC(=O)[C@]1(C)N[C@H](c2ccc(-c3ccc(Cl)c(Cl)c3)cc2)[C@@H]2C(=O)N(C)C(=O)[C@@H]21 -2.15%
Cc1cc(C)c(S(=O)(=O)c2ccccc2)c(OC(=O)c2c(F)cccc2Cl)n1 7.18%
N#Cc1ccccc1Sc1ccccc1C(=O)OCC(=O)NC1CCCCC1 5.54%
Cc1cc(Br)ccc1NC(=O)c1cnc(N2CCN(c3ccccn3)CC2)c2ccccc12 -4.35%
Cc1nnc(NC(=O)CCC(=O)N2CCC(C)CC2)s1 0.523%
Cc1ccc(NC(=O)c2ccc(CSc3ncnc4nc[nH]c34)cc2)c(C)c1 -7.49%
Cc1ccc2nc(NC(=O)CSc3nc(=O)n(CCCN(C)C)c4c3CCC4)sc2c1 2.91%
Cn1c(=O)c(=O)n(C)c2cc(S(=O)(=O)CCC(=O)N3CCCCC3)ccc21 2.02%
CCN(c1ccc2c(c1)OCO2)S(=O)(=O)c1cc(Br)cc2c1N(C(=O)C1CC1)CC2 -2.85%
CCC1(CC)NC(=O)N(CC(=O)OCC(=O)Nc2ccc(C(F)(F)F)cc2)C1=O -0.836%
COC(=O)c1cc2n(n1)CCCNC2=O 2.64%
O=C(NC1CCCC1)C(NS(=O)(=O)c1ccc(Br)s1)c1ccccc1 (stereo not drawn) -0.275%
O=C(O)c1ccc2c(=O)n3c(nc2c1)/C(=C/c1ccc(OC(F)F)cc1OC(F)F)CC3 -1.21%
COCCNC(=O)C1CCN(S(=O)(=O)c2ccc3c(c2)OCCO3)CC1 -2.22%
O=C(Nc1cccc(F)c1)N1C2CCC1CC(O)(c1cccnc1)C2 (stereo not drawn) 2.54%
CC(C)NS(=O)(=O)c1ccc(OCC(=O)NC2CCCCCC2)cc1 1.95%
CC(C)NC(=O)c1ccccc1S(=O)c1ccccc1C#N (stereo not drawn) -1.11%
CC(=O)Nc1nc2c(s1)C(=O)NCC(C)(C)C2 3.79%

From PubChem BioAssay AID2097 (Broad Institute, 2009)
